Screens deposited in PubChem BioAssay by several laboratories.
Shown are actives, neighbours in structure and some others; about 5.4% of the full set was active somewhere.
PostGolgi yeast: growth inhibition of a yeast mutant, post-Golgi transport screen | post-Golgi transport phenotypic cell assay | inhibition, % at 10 µM | 0.9% of 98,000 active | AID 739;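 also: yeast cells grown in 1536-well plates; yeast grown about 18 h at 30C before absorbance read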
Ecoli tolC: E. coli tolC mutant growth inhibition; E. coli BW25113 tolC mutant growth, OD615; growth inhibition, % at 10 µM (by protocol); 2.2% of 65,000 active;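 active = growth inhibition at or above a cutoff equal to the mean over every tested compound plus 3 SD, cut at about 60% in these data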;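 also: growth measured after 20 h incubation at 37 °C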
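Test system: E. coli BW25113 ΔtolC::kan bacteria; incubation: 37 °C, 20 h exposure; medium: LB broth supplemented with 50 µg/mL kanamycin; read-out basis: percent growth inhibition; signal: A615 absorbance measurement; compound: 10 µM final, single dose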
PLAP act: human PLAP activation; P05187; purified PLAP enzyme, luminescent substrate read-out; active compounds read high; activation fold at 20 µM; 1.2% of 96,000 active; in the data active = activation fold above about 2
E coli WT exp: E. coli BW25113 growth inhibition, expanded screen; OD600 absorbance; growth inhibition, % at 100 µM; 0.15% of 98,000 active;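 active = growth inhibition above about 50% at one test dose, limit read from the data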;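 also: growth measured after 20 h incubation at 37 °C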
PostGolgi ctrl: inhibits growth of the yeast control strain; efflux-deficient yeast background strain, growth absorbance A615, 16 h; inhibition, % at 10 µM; 5% of 98,000 active
HePTP inh: inhibitors of human HePTP phosphatase | inhibition, % at 20 µM | recombinant HePTP phosphatase activity, OD absorbance | 0.64% of 110,000 active | AID 521; in the data active = inhibition above about 50%;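 also: plate controls were vehicle for no effect and reference inhibitor for full effect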
Target sequence (P35236 whole entry, looked up): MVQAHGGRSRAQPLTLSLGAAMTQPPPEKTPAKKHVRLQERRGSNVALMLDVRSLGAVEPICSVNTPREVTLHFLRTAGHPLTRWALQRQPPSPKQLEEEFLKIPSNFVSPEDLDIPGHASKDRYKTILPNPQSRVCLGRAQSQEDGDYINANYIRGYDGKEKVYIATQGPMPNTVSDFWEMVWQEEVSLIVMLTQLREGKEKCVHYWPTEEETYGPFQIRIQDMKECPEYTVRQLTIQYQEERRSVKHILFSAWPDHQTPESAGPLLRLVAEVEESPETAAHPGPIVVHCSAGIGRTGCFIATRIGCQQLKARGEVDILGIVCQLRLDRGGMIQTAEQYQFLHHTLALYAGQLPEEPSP
Numbers without * were called inactive; nt = no result given. Rule as the data show it, unless noted: active = inhibition above about 30%; inactive = the rest.

SMILES	PostGolgi yeast	Ecoli tolC	PLAP act	E coli WT exp	PostGolgi ctrl	HePTP inh
CCCOc1ccc(S(=O)(=O)n2cc(Br)c(=O)[nH]c2=O)cc1	6	28	1.2	7	42*	10
O=C(CCCOc1ccc(Cl)cc1Cl)Nc1cccnc1	69*	nt	0.7	23	39*	nt
N#CC(C(=O)CCN1C(=O)C2CC=CCC2C1=O)c1nc2ccccc2[nH]1 (stereo not given)	-2	-5	1	6	13	13
C=CCN1C(=O)C(CC(=O)O)SC1=Nc1c(C)n(C)n(-c2ccccc2)c1=O (stereo not given)	-2	-9	1.3	-5	4	4
CSc1nc2ncc3c(n2n1)CC1c2ccccc2CCN1C3=O (stereo not given)	3	nt	1.3	-1	32*	nt
COc1ccc(S(=O)(=O)Nc2ccc(S(=O)(=O)N3CCCC3)cc2)cc1	5	nt	1.2	0	7	nt
O=C(O)C1CC=CCC1C(=O)Nc1ccc(S(=O)(=O)N2CCCc3ccccc32)cc1 (stereo not given)	2	61*	1.3	5	5	13
O=C1NC(=S)S/C1=C\c1cn(Cc2ccccc2F)c2ccccc12	nt	nt	nt	nt	nt	12
O=C(Nc1nc(-c2ccccc2)cs1)C1CCCCN1S(=O)(=O)c1ccc(Cl)cc1 (stereo not given)	3	nt	1.1	-9	57*	nt
CN1CCN(c2cc(-c3ccccc3)nc3cc(-c4ccc(F)cc4)nn23)CC1	23	nt	1.8	-5	73*	nt
CN(C)c1ccc(C2/C(=C(\O)c3ccc(Cl)cc3)C(=O)C(=O)N2CCCCCC(=O)O)cc1 (stereo not given)	nt	nt	nt	nt	nt	-7
Cn1c(=O)c2c(SCc3ccccn3)nc(CC(C)(C)C)nc2n(C)c1=O	3	nt	1.5	0	34*	nt
O=C(Nc1ccc2c(c1)OCCO2)c1cc2sccc2n1Cc1ccc(F)cc1	-5	nt	0.7	-24	53*	nt
O=C(COc1ccc(Cl)cc1)NCCSCc1cccc(Cl)c1	5	nt	1.1	-5	39*	nt
COc1ccc(Nc2nc(N)nc(CSc3n[nH]c(-c4ccccc4)n3)n2)cc1	-2	13	1	4	30*	-4
Brc1ccccc1OCCCn1cnc2ccccc21	0	nt	1	11	30*	nt
O=C(Nc1ccccc1)c1ccc(NC2CCCCC2)c(S(=O)(=O)N2CCOCC2)c1	-1	nt	2.1*	-5	28	nt
Cn1cccc1Cc1nnc(SCC(=O)N2CCc3ccccc32)n1-c1ccc(F)cc1	-1	-7	1.1	-5	6	2
COc1ccc2[nH]c3c(=O)n(CCCCC(=O)N4CCC(C(N)=O)CC4)c(=S)[nH]c3c2c1	-3	100*	1	5	8	0
Cc1nc(NC(=O)c2ccccc2)sc1-c1csc(NCCc2ccccc2)n1	-8	nt	1.4	-30	12	nt
CCn1c(-c2cc(Br)ccc2O)n[nH]c1=S	nt	7	nt	nt	nt	1
CCOC(=O)Cn1c(=O)oc2cc(S(=O)(=O)NCc3ccccn3)ccc21	4	-10	2*	-1	8	6
Cc1[nH]c2ccccc2c1Cc1nnc(SCc2ccccc2)o1	11	nt	0.9	-17	35*	nt
COc1ccc(/C=C/C(=O)n2nnc3ccccc32)cc1	nt	nt	nt	nt	nt	-8
Cc1cccc(-n2c(C)cc(/C=N/NC(=O)c3ccccn3)c2C)c1	nt	nt	nt	nt	nt	6
SMILES	PostGolgi yeast	Ecoli tolC	PLAP act	E coli WT exp	PostGolgi ctrl	HePTP inh
COc1cccc(NC(=S)NNC(=O)C(C)n2nc(C)c([N+](=O)[O-])c2C)c1 (stereo not given)	-3	nt	2.1*	-1	0	nt
CCOC(=O)C1=C(C)NC2=C(C(=O)CCC2)C1c1cccs1 (stereo not given)	8	11	0.8	-8	-14	-7
CCCC1COC(Cn2cncn2)(c2ccc(C)cc2)O1 (stereo not given)	101*	-1	1	1	93*	-10
NS(=O)(=O)c1ccc(NC(=O)c2ccccc2Cl)cc1	5	nt	1	-4	5	nt
O=C(Nc1ccccc1[N+](=O)[O-])c1ccc(=O)oc1	nt	nt	nt	nt	nt	12
O=C(c1ccc(F)cc1)C(CN1CCOCC1)c1ccccc1 (stereo not given)	15	22	1	28	55*	-2
CCOC(=O)c1ccc(N2NC(=O)/C(=C/c3ccc4c(c3)OCO4)C2=O)cc1	nt	nt	nt	nt	nt	100*
CCOC(=O)CCC(=O)Nc1ccc(S(=O)(=O)N2CCCC2)cc1	0	0	1	3	6	-1
CC(C)c1nnc(NC(=O)CSc2nncn2C)s1	nt	nt	nt	nt	nt	5
Cc1cccc(OCC(=O)O/N=C(\N)Cc2ccc(Cl)cc2)c1	30*	nt	0.9	3	-2	-15
O=C(CCSc1nc(-c2ccco2)cc(C(F)(F)F)n1)N1CCCc2ccccc21	-3	77*	1.6	-17	38*	4
O=C(Nc1ccc(OCC(F)(F)C(F)F)c(C(F)(F)F)c1)c1ccccc1O	25	nt	1.2	-2	85*	nt
O=C(COc1ccc(Cl)cc1Cl)OCn1nnc2ccccc2c1=O	10	nt	0.8	0	-3	nt
O=C(CC(O)(c1ccccc1)C(F)(F)C(F)F)c1cccs1 (stereo not given)	-2	13	1.2	10	8	-2
COc1ccccc1CNC(=O)c1csc(Cc2ccc(Cl)cc2)n1	-3	nt	1	-15	56*	nt
Cn1c(/C=C2/C(=O)N(Cc3ccccc3)c3ccccc32)nc2ccccc2c1=O	nt	nt	nt	nt	nt	6
CC1CC2=C(NC(=S)NC2c2ccc(F)cc2)/C(=C/c2ccc(F)cc2)C1 (stereo not given)	-2	nt	0.9	-8	39*	nt
COCCCNC(=O)c1ccc(CN(c2ccccc2)S(C)(=O)=O)cc1	nt	nt	nt	nt	nt	1
CCC1Oc2ccc(C)cc2N(CC(=O)NCc2cc(OC)ccc2OC)C1=O (stereo not given)	-2	0	0.7	-2	14	6
Cc1cccc(C(C)(C)C)c1OCCn1ccnc1	8	92*	0.8	14	2	1
CCOC(=O)CSc1nc2ccccc2c(=O)n1CC1CCC(C(=O)NCc2ccco2)CC1 (stereo not given)	2	8	1.2	-8	36*	-2
Cc1ccc2c(c1)n([O-])c1c([n+]2=O)CCCC1	0	nt	0.9	2	5	nt
CC(=O)CC(=O)Nc1cc(Cl)ccc1C	nt	nt	nt	nt	nt	10
O=C(CCSc1nnc(-c2ccncc2)o1)Nc1ccc(F)cc1	93*	-6	0.9	6	89*	8
CCOc1ccc(OCC)c(NC(=O)C2CCCN(S(=O)(=O)c3c(C)n[nH]c3C)C2)c1 (stereo not given)	2	4	2*	-4	3	4
C=CCn1c(SCc2nc3ccccc3[nH]2)nnc1-c1ccccn1	-3	7	2*	2	11	-7
